IDH1 mut inh = blocks human IDH1 R132H reductase activity | O75874 | diaphorase/resazurin fluorescence, 60 min | inhibition, % at 10 µM | 70,000 compounds, 0.18% hits; in the data active = inhibition above about 34%
Target sequence (O75874 whole entry R132H): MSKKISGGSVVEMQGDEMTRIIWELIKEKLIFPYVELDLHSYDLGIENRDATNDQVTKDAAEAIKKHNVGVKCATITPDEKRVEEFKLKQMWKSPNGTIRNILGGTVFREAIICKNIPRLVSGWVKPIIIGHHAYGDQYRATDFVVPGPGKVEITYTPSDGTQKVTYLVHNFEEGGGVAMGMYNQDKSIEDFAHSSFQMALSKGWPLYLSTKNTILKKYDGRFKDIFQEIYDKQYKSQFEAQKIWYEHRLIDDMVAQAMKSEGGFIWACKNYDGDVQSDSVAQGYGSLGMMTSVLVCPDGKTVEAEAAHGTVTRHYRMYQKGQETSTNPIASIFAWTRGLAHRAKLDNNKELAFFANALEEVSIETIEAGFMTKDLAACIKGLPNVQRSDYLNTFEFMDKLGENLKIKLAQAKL
KDM4C inh = blocks human GASC-1 (KDM4C) demethylase activity | 96,000 compounds, 0.15% hits | inhibition, % at 12.5 µM | AID 720574 | GST-KDM4C 2-372, H3K9me3 peptide, LANCE TR-FRET | Q9H3R0;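 active = mean replicate inhibition above about 25%, with at least 55% of replicates also reaching it, limit read from the data, passing the limit was not always enough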
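Material: N-terminal GST-fused human GASC-1 (KDM4C) fragment, residues 2-372. Input: 10 nM enzyme. Incubation: enzyme reaction 30 min, then detection 60 min, both room temperature. Doses: one test concentration per compound. Read-out basis: inhibition from TR-FRET ratio decrease. Detection: LANCE TR-FRET, excitation 340 nm, emissions 618 and 671 nm.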
T cruzi growth = T. cruzi proliferation inhibition | T. cruzi beta-gal in NIH3T3, GalScreen luminescence, 90 h | inhibition, % at 8.34 µM | 77,000 compounds, 5.9% hits;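 active = mean inhibition above about 93%, with at least 55% of replicates each passing it, limit read from the data, passing the limit was not always enough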
Pf Dd2 inh = blocks growth of Plasmodium falciparum Dd2 parasites. P. falciparum Dd2 growth, SYBR Green, 72 h; hits give low values. activity change, % at 10 µM. 94,000 compounds, 2.3% hits. AID 1159554; in the data active = activity change below about -80%
Numbers stand for hits; . = inactive; / = no result given; ! = not confirmed by another sample. Rows were chosen to be rich in hits. Some 5.8% of all compounds tested hit in one or more screens of this group.

SMILES	IDH1 mut inh	KDM4C inh	T cruzi growth	Pf Dd2 inh
COc1ccc2c3c(n(C)c2c1)[C@@H](CO)N(C(=O)c1ccc(F)cc1)CC31CN(CC2CCOCC2)C1	/	.	/	-88.1
CC(C)C#Cc1cnc2c(c1)C(=O)N([C@@H](C)CO)C[C@H](C)[C@@H](CN(C)Cc1ccccn1)O2	.	/	.	.
COc1ccc(S(=O)(=O)Nc2cccc3c2O[C@H](CN(C)Cc2ccc(-c4ccccc4)cc2)[C@@H](C)CN([C@H](C)CO)C3=O)cc1	/	.	/	-91
COc1ccc2c3c(n(C)c2c1)[C@@H](CO)N(C(=O)C1CCCC1)CC31CN(C(=O)Nc2cccc(F)c2)C1	/	.	/	-88
C[C@H]1CN([C@@H](C)CO)C(=O)c2cc(C#Cc3ccccc3)cnc2O[C@@H]1CN(C)C(=O)CCN1CCCCC1	.	.	.	.
O=C(C[C@H]1CC[C@@H](NC(=O)Nc2ccc3c(c2)OCO3)[C@@H](CO)O1)NCc1ccc2c(c1)OCO2	.	.	.	.
O=S(=O)(Cc1ccccc1)N1[C@H](CO)[C@@H](c2ccccc2)C12CN(CCC(F)(F)F)C2	/	.	/	-84.0
O=C(c1ccc(F)cc1)N1CC(=O)N2[C@H](CO)[C@H](c3ccc(C#Cc4ccc(F)cc4)cc3)[C@H]2C1	/	.	/	-91
N#Cc1ccc(-c2ccc(C3[C@@H]4CN(C(=O)c5ccncc5)C[C@H]3N4)cc2)cc1 (some centres not stated)	/	39!	/	.
COc1ccc(S(=O)(=O)N(C)C[C@H]2OCCCC[C@H](C)Oc3ccc(NC(=O)NC4CCCCC4)cc3C(=O)N([C@H](C)CO)C[C@H]2C)cc1	.	.	.	-86
C[C@@H]1CCCCO[C@@H](CN(C)C(=O)Nc2ccc(F)cc2)[C@@H](C)CN([C@@H](C)CO)C(=O)c2cc(NC(=O)Nc3ccc(C(F)(F)F)cc3)ccc2O1	.	.	/	-88
O=C(Nc1ccc(F)cc1)N1C[C@@H]2[C@H](c3ccccc31)[C@@H](CO)N2Cc1ccccc1Cl	/	.	.	.
C[C@@H]1CN([C@@H](C)CO)C(=O)c2c(c3ccccc3n2C)-c2ccccc2CO[C@H]1CN(C)Cc1ccc(Cl)c(Cl)c1	/	.	/	-91
COc1ccc(CN(C)C[C@H]2OCCCC[C@H](C)Oc3ccc(NC(=O)Nc4ccc(C(F)(F)F)cc4)cc3C(=O)N([C@H](C)CO)C[C@@H]2C)cc1	.	.	.	.
Cc1nnc(SCC(=O)Nc2nsc(-c3ccc(Cl)cc3)n2)s1	.	/	/	/
C[C@@H]1CN([C@@H](C)CO)C(=O)c2cc(NC(=O)c3ccccc3)ccc2O[C@@H](C)CCCCO[C@@H]1CN(C)C(=O)Nc1cccc2ccccc12	.	.	.	-87
CC(C)NC(=O)Nc1cccc2c1O[C@@H](CN(C)Cc1ccc3c(c1)OCO3)[C@H](C)CN([C@@H](C)CO)C2=O	/	.	/	.
COc1cccc(CN(C)C[C@H]2OCc3cn(nn3)CCCC(=O)N([C@H](C)CO)C[C@@H]2C)c1	.	.	.	.
Cc1ccc(-c2ccc3c(c2)O[C@H](CN(C)C(=O)NC(C)C)[C@H](C)CN([C@H](C)CO)S3(=O)=O)cc1	.	.	.	.
CCCN(C)C[C@@H]1Oc2cc(C#Cc3cccnc3)ccc2S(=O)(=O)N([C@H](C)CO)C[C@@H]1C	.	.	.	-88
N#Cc1cccc(-c2ccc(C3[C@H]4CNC[C@@H]3N4S(=O)(=O)c3ccc(F)cc3)cc2)c1 (some centres not stated)	/	34.7!	/	.
C[C@@H]1CCCCO[C@@H](CN(C)CC2CC2)[C@H](C)CN([C@@H](C)CO)C(=O)c2cc(NC(=O)Nc3ccccc3)ccc2O1	/	.	.	.
COc1ccc2c3c([nH]c2c1)[C@H](CO)N(C(=O)c1cccc(F)c1)CC31CN(C(=O)CC2CC2)C1	/	.	/	.
C[C@@H]1CCCCO[C@H](CN(C)C)[C@H](C)CN([C@H](C)CO)C(=O)c2cc(NC(=O)Nc3cccc4ccccc34)ccc2O1	.	.	.	-86
O=C(C[C@H]1CC[C@@H]2[C@H](COC[C@@H](O)CN2C(=O)Nc2ccc3c(c2)OCO3)O1)N1CCN(c2ccccc2)CC1	/	.	/	-87.6
SMILES	IDH1 mut inh	KDM4C inh	T cruzi growth	Pf Dd2 inh
CCCNC(=O)N1CC2(CN(C(=O)C3CCC3)C2)c2c([nH]c3cc(OC)ccc23)[C@H]1CO	/	.	/	-85
C[C@@H]1CN([C@@H](C)CO)C(=O)c2cc(NC(=O)Nc3ccc(F)cc3)ccc2O[C@@H](C)CCCCO[C@@H]1CN(C)Cc1ccc2c(c1)OCO2	/	.	.	-83.0
C[C@@H]1CCCCO[C@@H](CN(C)Cc2ccc3c(c2)OCO3)[C@H](C)CN([C@@H](C)CO)C(=O)c2cc(N(C)C)ccc2O1	/	/	102.0!	.
O=S(=O)(N[C@H]1CC[C@H](CCn2cc(Cc3ccccc3)nn2)O[C@H]1CO)c1ccccc1F	.	34	.	.
CN(C)C(=O)c1cccc(-c2ccc3c(c2)[C@H]2[C@H](CCN2C(=O)c2cccnc2)[C@@H](CO)N3)c1	/	.	.	.
CCc1nc(N2[C@H](C#N)[C@H](c3ccccc3-c3ccccc3F)[C@H]2CO)sc1C	/	.	/	-86
COc1ccc(NC(=O)Nc2cccc3c2O[C@H](CN(C)Cc2ccc(C(=O)Nc4ccccc4N)cc2)[C@@H](C)CN([C@H](C)CO)C3=O)cc1	/	.	/	-83.5
C[C@H]1CN([C@@H](C)CO)C(=O)c2cc(C#Cc3ccccc3F)cnc2O[C@@H]1CN(C)C(=O)C1CCCCC1	.	.	/	-84.6
Cc1ccc(S(=O)(=O)N[C@@H]2CC[C@@H](CC(=O)NCCc3ccncc3)O[C@@H]2CO)cc1	.	.	.	.
COc1ccc(NC(=O)N2CCCCN3[C@H](CO)[C@H](c4ccc(-c5ccccc5C)cc4)[C@H]3C2)cc1	/	.	.	.

Screening results from PubChem BioAssay.
